Results on one compound are retold here after article PMC2606940 (The Journal of General Physiology, 2009).

The structures appear in SMILES notation. Numbering of substitutions follows the chain as printed. Where two headings read alike, the source gives them in different places.

Experiment [1] addresses T1, CLC-0 E166C/K519E mutant (E127/K519E) (Torpedo marmorata, UniProt P21564, C212S/E166C/K519E).
T1 sequence (P21564 1-805 E166C/C212S/K519E): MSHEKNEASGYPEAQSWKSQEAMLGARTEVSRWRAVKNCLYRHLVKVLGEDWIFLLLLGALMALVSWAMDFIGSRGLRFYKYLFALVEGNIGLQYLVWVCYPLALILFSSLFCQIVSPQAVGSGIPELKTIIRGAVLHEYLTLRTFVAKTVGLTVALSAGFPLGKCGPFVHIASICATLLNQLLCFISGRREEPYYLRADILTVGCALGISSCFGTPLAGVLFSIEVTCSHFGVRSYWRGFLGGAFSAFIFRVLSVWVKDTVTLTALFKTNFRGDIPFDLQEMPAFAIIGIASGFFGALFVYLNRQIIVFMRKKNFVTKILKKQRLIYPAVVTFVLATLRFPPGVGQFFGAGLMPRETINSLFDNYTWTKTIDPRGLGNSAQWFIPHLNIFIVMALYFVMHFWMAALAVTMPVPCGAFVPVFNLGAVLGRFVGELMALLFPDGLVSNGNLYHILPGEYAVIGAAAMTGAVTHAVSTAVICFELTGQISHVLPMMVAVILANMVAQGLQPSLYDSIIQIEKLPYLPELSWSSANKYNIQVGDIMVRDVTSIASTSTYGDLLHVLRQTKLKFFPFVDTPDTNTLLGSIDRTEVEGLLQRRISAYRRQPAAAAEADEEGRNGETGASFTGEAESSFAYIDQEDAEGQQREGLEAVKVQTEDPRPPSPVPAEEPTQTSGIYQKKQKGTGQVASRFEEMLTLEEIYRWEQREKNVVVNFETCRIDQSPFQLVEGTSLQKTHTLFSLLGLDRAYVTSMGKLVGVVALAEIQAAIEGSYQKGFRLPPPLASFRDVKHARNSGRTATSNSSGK
The format is cell-based. An outline of the steps:
(§1)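 CLC-0 mutants in the C212S background were transfected into HEK293 cells with lipofectamine and recorded 1–3 d later as excised inside-out patches. Both sides held 130 mM NaCl, 5 mM MgCl2, 10 mM HEPES and 1 mM EGTA, pH 7.4. CPA was perfused continuously onto the cytoplasmic face. Steady-state current over the last 10 ms was normalized to bracketing blocker-free controls and fitted to a Langmuir function for K1/2. Values are mean ± SEM of ~4–6 patches.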

Experiment [2] deals with T2, CLC-0 E166C/K519M mutant (E127/K519M) (Torpedo marmorata, UniProt P21564, C212S/E166C/K519M).
T2 sequence (P21564 1-805 E166C/C212S/K519M): T1 sequence (P21564 1-805 E166C/C212S/K519E) with E519M
It is filed as cell-based. The conditions noted are these: for IC50: read-out: Apparent affinity (K1/2). An outline of the steps:
as §1

For the next experiment, the target named is T3, CLC-0 E166A mutant (Torpedo marmorata, UniProt P21564, C212S/E166A).
T3 sequence (P21564 1-805 E166A/C212S): T1 sequence (P21564 1-805 E166C/C212S/K519E) with C166A, E519K
The conditions noted are these: ref Traverso et al., 2003; cited from earlier work.

On to `O=C(O)COc1ccc(Cl)cc1` [CPA, p-chlorophenoxy acetate], for which the IC50 came out at 730 ± 59 µM in experiment [1] (read-out: Apparent affinity (K1/2), −40 mV); 516 ± 46 µM in experiment [1] (read-out: Apparent affinity (K1/2), −60 mV); 377 ± 39 µM in experiment [1] (read-out: Apparent affinity (K1/2), −80 mV); 277 ± 37 µM in experiment [1] (read-out: Apparent affinity (K1/2), −100 mV); 203 ± 34 µM in experiment [1] (read-out: Apparent affinity (K1/2), −120 mV); 158 ± 31 µM in experiment [1] (read-out: Apparent affinity (K1/2), −140 mV). Also, the IC50 was 115 ± 25 µM in experiment [1] (read-out: Apparent affinity (K1/2), −160 mV); approximately 160 µM in experiment [1] (read-out: K1/2, −140 mV (Fig. 6)); 378 ± 7 µM in experiment [2] (−40 mV); 271 ± 5 µM in experiment [2] (−60 mV); 194 ± 4 µM in experiment [2] (−80 mV); 141 ± 5 µM in experiment [2] (−100 mV). The results for the IC50 in experiment [2] (−120 mV), in experiment [2] (−140 mV) and in experiment [2] (−160 mV) were 98 ± 4 µM, 69 ± 4 µM and 51 ± 4 µM, respectively. The apparent kon in experiment [1] (−160 mV) was determined as 110000 M⁻¹ s⁻¹; in experiment [2] (−160 mV) it was 170000 M⁻¹ s⁻¹. In addition, the apparent koff in experiment [2] (−160 mV) amounted to 10.5 s⁻¹. Also, the “CPA-blocking affinity of E166A relative to wild-type channel (higher)” value at CLC-0 E166A mutant was more than 100 fold.
